The values below come from ChEMBL document CHEMBL3102843, “Synthesis and antifungal activity of substituted 2,4,6-pyrimidinetrione carbaldehyde hydrazones” (Bioorg Med Chem, 2014).

Values after ≈ are worked out from the molar mass of the structure shown. Active and inactive are the calls of the source. Unless noted, no cut-off for these calls is given here.

The test system of test [1] is Nakaseomyces glabratus. The test is described as follows: Antifungal activity against Candida glabrata ATCC 48435 at 125 ug/ml after 48 to 72 hrs by broth microdilution method. The format is functional, organism-based. The method, boiled down: (§1)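 Broth microdilution per NCCLS. Inocula come from 5–7 colonies on YM agar, suspended in sterile water and adjusted to 0.5 McFarland at 530 nm (stock 1×10⁶–5×10⁶ cells/mL), then diluted 1:50 in HEPES-buffered RPMI 1640. Compounds in DMSO (final ≤1%) are added as a 10-fold dilution into the suspension. Plates run 48–72 h at 35 °C, humid. Growth is scored visually; the endpoint is ≥80% reduction versus drug-free wells.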

Test [2] deals with Candida albicans. The test is described as follows: Antifungal activity against Candida albicans ATCC 10231 at 125 ug/ml after 48 to 72 hrs by broth microdilution method. The format is functional, organism-based. The method, boiled down: as §1
Test [3] has as its system Nakaseomyces glabratus. The test is described as follows: Antifungal activity against Candida glabrata ATCC 48435 after 48 to 72 hrs by broth microdilution method. The format is functional. The method, boiled down: (§2)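 Broth microdilution per NCCLS. Organisms were subcultured on Sabouraud agar. Inoculum was 5–7 colonies from YM agar in sterile water, adjusted to 0.5 McFarland at 530 nm (1–5×10⁶ cells/mL stock), held 30 min at RT, then diluted 1:50 in HEPES-buffered RPMI 1640. DMSO stocks were twofold-diluted, with final DMSO ≤1%. Plates ran 48–72 h at 35 °C, humid. MIC is the lowest concentration giving ≥80% growth reduction vs drug-free wells, scored visually. Fluconazole or amphotericin B ran as drug control.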

Test [4] has as its system Candida albicans. The test is described as follows: Antifungal activity against Candida albicans ATCC 10231 after 48 to 72 hrs by broth microdilution method. The format is functional. The method, boiled down: as §2

As to `CN1C(=O)NC(=O)C(C=O)C1=O` (stereo not given), the result with Nakaseomyces glabratus [1] and in the test with Candida albicans [2] was inactive.
For `O=C1NC(=O)C(CCCC2CCCCC2)C(=O)N1`, the result in the test with Nakaseomyces glabratus [1] and in the test with Candida albicans [2] was inactive.
For `O=C1NC(=O)C(C(=O)c2cc([N+](=O)[O-])cc([N+](=O)[O-])c2)C(=O)N1`, the outcome in the test on Nakaseomyces glabratus [1] and with Candida albicans [2] was inactive.
Take `O=C1NC(=O)N(c2ccccc2)C(=O)C1CC1CCC(O)CC1` (stereo not given): the result in the test on Nakaseomyces glabratus [1] and in the test with Candida albicans [2] was inactive.
Turning to `CN1C(=O)C(C(=O)c2ccccc2)C(=O)N(C)C1=O`, the result with Nakaseomyces glabratus [1] and in the test with Candida albicans [2] was inactive.
Turning to `O=C1NC(=O)C(Cc2ccccc2)(Cc2ccccc2)C(=O)N1`, the result in the test on Nakaseomyces glabratus [1] and with Candida albicans [2] was inactive.
With `CN1C(=O)C(C(=O)c2cccc([N+](=O)[O-])c2)C(=O)N(C)C1=O`, the outcome in the test on Nakaseomyces glabratus [1] and with Candida albicans [2] was inactive.
`O=C1NC(=O)C(C2CCCCC2)C(=O)N1`: the outcome with Nakaseomyces glabratus [1] and in the test on Candida albicans [2] was inactive.
Take `O=C1NC(=O)C(C(=O)c2ccccc2)C(=O)N1`: the result in the test with Nakaseomyces glabratus [1] and in the test with Candida albicans [2] was inactive.
`CN1C(=O)C(C(=O)c2cc([N+](=O)[O-])cc([N+](=O)[O-])c2)C(=O)N(C)C1=O`: the outcome in the test on Nakaseomyces glabratus [1] and in the test with Candida albicans [2] was inactive.
Turning to `CN1C(=O)C(C(=O)c2cccnc2)C(=O)N(C)C1=O`, the outcome in the test with Nakaseomyces glabratus [1] and in the test with Candida albicans [2] was inactive.
Regarding `O=C1NC(=O)C(CC2CCC(O)CC2)C(=O)N1` (stereo not given), the result in the test on Nakaseomyces glabratus [1] and in the test with Candida albicans [2] was inactive.
As for `O=C1NC(=O)C(Cc2ccc(O)cc2)C(=O)N1`, the result in the test on Nakaseomyces glabratus [1] and in the test with Candida albicans [2] was inactive.
Take `CN1C(=O)C(C(=O)c2ccc([N+](=O)[O-])cc2)C(=O)N(C)C1=O`: the result with Nakaseomyces glabratus [1] and with Candida albicans [2] was inactive.
Take `O=C1NC(=O)C(CCCc2ccccc2)C(=O)N1`: the result in the test on Nakaseomyces glabratus [1] and in the test with Candida albicans [2] was inactive.
`CC(=O)C1C(=O)NC(=O)NC1=O`: the result in the test on Nakaseomyces glabratus [1] and in the test with Candida albicans [2] was inactive.
In the case of `CN1C(=O)C(CCCc2ccccc2)C(=O)N(C)C1=O`, the result in the test on Nakaseomyces glabratus [1] and in the test with Candida albicans [2] was inactive.
On to `O=C1NC(=O)C(C(=O)c2ccc([N+](=O)[O-])cc2)C(=O)N1`, for which the result in the test with Nakaseomyces glabratus [1] and with Candida albicans [2] was inactive.
As for `COC(=O)N/N=C/C1C(=O)N(C)C(=O)N(C)C1=O`, the MIC80 result in the test with Nakaseomyces glabratus [3] and with Candida albicans [4] was “inactive” each time.
On to `CN/N=C/C1C(=O)NC(=O)NC1=O`, for which the MIC80 entry in the test on Nakaseomyces glabratus [3] and in the test with Candida albicans [4] was “inactive” each time.
In the case of `CN(C)c1ccc(CC2(Cc3ccc(N(C)C)cc3)C(=O)NC(=O)NC2=O)cc1`, the outcome in the test with Nakaseomyces glabratus [1] and in the test with Candida albicans [2] was inactive.
With `C/C(=N\NS(=O)(=O)c1ccccc1)C1C(=O)NC(=O)NC1=O`, the MIC80 entry with Nakaseomyces glabratus [3] and with Candida albicans [4] was “inactive” throughout.
On to `CN1C(=O)C(=Cc2ccc(O)cc2)C(=O)N(C)C1=O`, for which the MIC80 entry with Nakaseomyces glabratus [3] and with Candida albicans [4] was “inactive” each time.
Regarding `CN1C(=O)C(C(=O)c2ccc(O)cc2)C(=O)N(C)C1=O`, the result in the test with Nakaseomyces glabratus [1] and in the test on Candida albicans [2] was inactive.
Consider `CN1C(=O)NC(=O)C(C(=O)c2ccccc2)C1=O` (stereo not given), for which the outcome in the test on Nakaseomyces glabratus [1] and with Candida albicans [2] was inactive.
For `CC(C)C1C(=O)NC(=O)N(c2ccccc2)C1=O` (stereo not given), the outcome with Nakaseomyces glabratus [1] and in the test with Candida albicans [2] was inactive.
Turning to `N/N=C/C1C(=O)NC(=O)NC1=O`, the MIC80 worked out at 16 µg/mL (≈ 94 µM) against Nakaseomyces glabratus [3] and 125 µg/mL (≈ 735 µM) against Candida albicans [4].
On to `COc1cc(OC)c(C=C2C(=O)N(C)C(=O)N(C)C2=O)c(OC)c1`, for which the MIC80 result with Nakaseomyces glabratus [3] and in the test with Candida albicans [4] was “inactive” throughout.
On to `CCCCN1C(=O)NC(=O)C(C(=O)c2ccc(O)cc2)C1=O` (stereo not given), for which the result in the test on Nakaseomyces glabratus [1] and with Candida albicans [2] was inactive.
`O=CC1C(=O)NC(=O)NC1=O`: the result in the test with Nakaseomyces glabratus [1] and with Candida albicans [2] was inactive.
As to `COc1ccc(C=C2C(=O)N(C)C(=O)N(C)C2=O)cc1`, the MIC80 result with Nakaseomyces glabratus [3] and in the test with Candida albicans [4] was “inactive” in each case.
`O=C1NC(=O)C(C(=O)c2ccc(O)cc2)C(=O)N1`: the outcome with Nakaseomyces glabratus [1] and with Candida albicans [2] was inactive.
Turning to `O=C1NC(=O)C(/C=N/n2cnnc2)C(=O)N1`, the MIC80 entry in the test on Nakaseomyces glabratus [3] and in the test on Candida albicans [4] was “inactive” throughout.
In the case of `CN1C(=O)C(/C=N/c2ccncc2)C(=O)N(C)C1=O`, the MIC80 entry in the test on Nakaseomyces glabratus [3] and with Candida albicans [4] was “inactive” throughout.
Regarding `COc1ccc(C(=O)C2C(=O)N(C)C(=O)N(C)C2=O)cc1`, the result in the test with Nakaseomyces glabratus [1] and with Candida albicans [2] was inactive.
With `CN1C(=O)C(=C/C=C/c2ccccc2)C(=O)N(C)C1=O`, the MIC80 in the test on Nakaseomyces glabratus [3] came to 125 µg/mL (≈ 462 µM); against Candida albicans [4], 62 µg/mL (≈ 229 µM).
`CN/N=C(\C)C1C(=O)N(C)C(=O)N(C)C1=O`: the MIC80 result in the test on Nakaseomyces glabratus [3] and with Candida albicans [4] was “inactive” throughout.
For the molecule `COc1ccc(C(=O)C2C(=O)NC(=O)NC2=O)cc1`, the outcome in the test on Nakaseomyces glabratus [1] and in the test with Candida albicans [2] was inactive.
In the case of `O=C1NC(=O)C(/C=N/C2N=NN=N2)C(=O)N1`, the MIC80 entry in the test on Nakaseomyces glabratus [3] and in the test on Candida albicans [4] was “inactive” each time.
As for `O=C1NC(=O)C(/C=N/c2ccccc2)C(=O)N1`, the MIC80 result with Nakaseomyces glabratus [3] and in the test with Candida albicans [4] was “inactive” throughout.
Turning to `Cc1ccc(S(=O)(=O)N/N=C/C2C(=O)N(C)C(=O)N(C)C2=O)cc1`, the MIC80 entry in the test with Nakaseomyces glabratus [3] and in the test with Candida albicans [4] was “inactive” each time.
Consider `COC(=O)N/N=C(\c1ccc([N+](=O)[O-])cc1)C1C(=O)NC(=O)NC1=O`, for which the MIC80 entry in the test with Nakaseomyces glabratus [3] and in the test on Candida albicans [4] was “inactive” each time.
Molecule `O=C1NC(=O)C(=Cc2ccccc2O)C(=O)N1` came in with an MIC80 with Nakaseomyces glabratus [3] of 8 µg/mL (≈ 34.5 µM). Besides, the MIC80 result in the test on Candida albicans [4] was “inactive”.
On to `CN1C(=O)C(/C=N/n2cnnc2)C(=O)N(C)C1=O`, for which the MIC80 result in the test on Nakaseomyces glabratus [3] and in the test on Candida albicans [4] was “inactive” in each case.
Regarding `COc1ccc(/N=C(\C)C2C(=O)NC(=O)NC2=O)cc1`, the MIC80 entry with Nakaseomyces glabratus [3] and in the test on Candida albicans [4] was “inactive” throughout.
Consider `C/C(=N\NS(=O)(=O)c1ccc(C)cc1)C1C(=O)NC(=O)NC1=O`, for which the MIC80 result in the test with Nakaseomyces glabratus [3] and with Candida albicans [4] was “inactive” each time.
Take `C/C(=N\NC(=O)c1ccccc1)C1C(=O)N(C)C(=O)N(C)C1=O`: the MIC80 result with Nakaseomyces glabratus [3] and with Candida albicans [4] was “inactive” throughout.
For `C/C(=N\NS(=O)(=O)c1ccccc1)C1C(=O)N(C)C(=O)N(C)C1=O`, the MIC80 result in the test on Nakaseomyces glabratus [3] and in the test with Candida albicans [4] was “inactive” in each case.
For `COC(=O)N/N=C(\C)C1C(=O)NC(=O)NC1=O`, the MIC80 entry in the test on Nakaseomyces glabratus [3] and in the test with Candida albicans [4] was “inactive” in each case.
Turning to `CN1C(=O)C(/C=N/N)C(=O)N(C)C1=O`, the MIC80 with Nakaseomyces glabratus [3] was found to be 16 µg/mL (≈ 80.7 µM); in the test on Candida albicans [4], 125 µg/mL (≈ 631 µM).
